Assay outcomes as filed in PubChem.
Compounds with a hit are over-represented: about 2.2% of the library has one in this group of screens.
RanGTP-Imp inh – disruptors of Ran-importin-beta complex formation – biochemical, FRET, CFP-Ran, YFP-importin-beta, homogeneous, primary screen; cell-free CFP-Ran/YFP-importin-beta FRET ratio; inhibition, % (concentration not given with the values); actives 1.1% (n = 300,000); AID 2216;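 active means more than half of the replicate wells show a fall in the fluorescence ratio signal beyond about 16%, limit read from the data, passing the limit was not always enough; inconclusive means exactly half of the replicate wells pass the set limit; inactive means fewer than half of replicates pass the limit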
Runt-CBFb FRET – inhibitors of human RUNX1 Runt domain binding to CBFb; Q01196+Q13951; Cerulean-Runt/Venus-CBFb FRET ratio 530/480, 1 h; inhibition, % at 20 µM; actives 0.46% (n = 220,000);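 active means inhibition over about 50% at 20 µM in the single-dose screen, limit read from the data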
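Doses: 20 µM compound in 1% DMSO | Material: Cerulean-labeled Runt domain protein | Amount: Each fluorescent fusion protein 100 nM | Schedule: Two 1 h room-temperature incubations shielded from light | Measured by: FRET fluorescence | Evaluation: Loss of energy transfer signal | Controls: Unlabeled CBFb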
eIF4E-4G inh – inhibitors of eIF4E and eIF4G interaction in translation initiation | actives 0.37% (n = 220,000) | TR-FRET eIF4E-eIF4GI(517-606) binding, 2 h | inhibition, % at 21.7 µM;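 active means inhibition above about 30%, limit read from the data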
PERK inh – blocks human PERK kinase; CHO PERK-DD fusion, SEAP luminescence translation reporter; inhibition, % at 5.6 µM; actives 0.17% (n = 220,000); AID 1416;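 active means inhibition above the mean inhibition of all tested compounds plus 3 SD, set separately per screening campaign, cut at about 2.9% in these data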;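 further: PERK kinase domain activated by AP20187 dimerizer at 100 nM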
Hck-Nef inh – human Hck-Nef kinase inhibition. inhibition, % at 20 µM. Recombinant Hck-YEEI plus Nef, Z-Lyte FRET kinase assay. actives 0.68% (n = 220,000);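 active means Hck-Nef kinase inhibition above about 50%, limit read from the data; inactive means inhibition below that limit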
Target sequence (P08631 whole entry, looked up): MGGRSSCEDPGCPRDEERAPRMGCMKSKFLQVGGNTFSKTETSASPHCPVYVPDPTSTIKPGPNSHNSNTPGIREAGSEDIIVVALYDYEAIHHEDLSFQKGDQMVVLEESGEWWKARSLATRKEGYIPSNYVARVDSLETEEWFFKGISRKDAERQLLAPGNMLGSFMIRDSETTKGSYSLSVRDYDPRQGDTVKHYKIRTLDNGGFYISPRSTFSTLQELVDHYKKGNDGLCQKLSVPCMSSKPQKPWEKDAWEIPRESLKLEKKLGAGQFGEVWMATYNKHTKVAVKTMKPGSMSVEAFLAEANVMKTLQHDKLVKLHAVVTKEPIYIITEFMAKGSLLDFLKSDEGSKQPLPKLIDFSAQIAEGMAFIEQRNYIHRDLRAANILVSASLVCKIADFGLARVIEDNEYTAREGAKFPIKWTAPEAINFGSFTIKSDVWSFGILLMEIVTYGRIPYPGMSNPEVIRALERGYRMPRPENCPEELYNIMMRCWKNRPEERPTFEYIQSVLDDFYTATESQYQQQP
Runt-SMMHC FRET – inhibitors of human RUNX1 Runt domain binding to CBFb-SMMHC. Q01196+Q13951. Cerulean-Runt/Venus-CBFb-SMMHC FRET ratio 530/480, 1 h. inhibition, % at 20 µM. actives 0.74% (n = 220,000);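 active means mean inhibition across duplicate retests at 20 µM reaching about 50%, limit read from the data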;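 further: inhibitors lower the FRET ratio by blocking Runt binding to CBFb-SMMHC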
Hck Nef conf – Hck-Nef kinase inhibition, confirmation. AID 463188. actives 28% (n = 1,300). shares compounds with Hck-Nef inh. Recombinant Hck-YEEI:Nef, Z-Lyte FRET kinase assay. calls only at 10 µM;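 active means average inhibition of at least 50%, with Z-scores no higher than 3 in both the phospho-tyrosine peptide and fluorescence counterscreens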
Hits are given with their value; i = inactive; ? = inconclusive; nt = not tested or not shown; + = active, no number.

SMILES	RanGTP-Imp inh	Runt-CBFb FRET	eIF4E-4G inh	PERK inh	Hck-Nef inh	Runt-SMMHC FRET	Hck Nef conf
Cc1cc(NCCN2CCCCC2)n2c(nc3ccccc32)c1C#N	i	i	i	i	i	i	nt
CC(=O)NS(=O)(=O)c1ccc(NC(=O)c2cc(-c3ccc(C)c(C)c3)nc3ccccc23)cc1	i	i	i	i	51.9	i	+
COCc1ccc(CN2CCCC(CO)(Cc3cccc(OC)c3)C2)o1 (stereo not drawn)	i	i	i	i	i	i	nt
Cc1cccc(N=C2NC(=O)/C(=C/C=C/c3ccco3)S2)c1C	i	i	i	i	74	i	i
CCNC(=O)c1c(NC(=O)c2cc(-c3cc(C)ccc3O)n[nH]2)sc2c1CCCC2	i	i	i	i	100	i	i
O=C(/C=C/c1ccccc1)N(c1ccccn1)C1CCCCC1	i	i	i	i	i	i	nt
COc1ccc(-c2csc(NC(=S)NC(=O)/C=C/c3ccco3)n2)cc1Br	i	i	i	i	78	i	i
COc1cc(Br)ccc1NC(=O)c1ccccc1-c1ccccc1C(=O)O	i	nt	nt	nt	nt	nt	nt
CCC1(CC)NC(=O)N(CC(=O)NCc2ccc3c(c2)OCO3)C1=O	i	i	i	i	i	i	nt
S=c1[nH]nc(-c2cccc(Cl)c2)n1/N=C/c1ccc(-c2ccccc2Br)o1	?	i	i	i	57.8	i	i
COc1ccc(C(=O)Oc2ccc(/C=N/O)cc2)cc1	i	i	i	i	i	i	nt
Nc1cc(N)nc(SCc2cc(=O)oc3cc4c(cc23)CCC4)n1	31.1	i	i	i	i	i	nt
Cc1nccc(-c2sc(-c3cccs3)nc2C)n1	i	i	i	i	86	i	i
COCCCN1C(=O)/C(=C\c2ccc3c(c2)OCO3)C(C(=O)OC)=C1C	i	i	i	3.2	i	i	nt
O=C(CSC1CS(=O)(=O)c2cc([N+](=O)[O-])ccc21)NNC(=O)c1ccc(Cl)cc1 (stereo not drawn)	i	i	i	i	i	i	nt
COC(=O)c1ccc(-c2sc3nc(N4CCOCC4)c4c(c3c2N)CCCC4)o1	i	i	nt	i	i	i	nt
CC(SCc1cc(=O)n2c([nH]c3ccccc32)c1C#N)C(=O)O (stereo not drawn)	i	i	i	i	i	i	nt
C/C=C/C=C\C(=O)Nc1cccc(C2=NOC3(C2)C[C@@H](C(N)=O)N(C(=O)c2cc([N+](=O)[O-])cc([N+](=O)[O-])c2)C3)c1 (stereo partly drawn)	i	i	i	nt	50.3	i	i
C=CCNC(=O)CN1CCC(c2nc3cc(C)c(C)cc3[nH]2)CC1	i	nt	nt	nt	nt	nt	nt
O=C1CC2(CCCCCC2)Oc2ccccc21	i	nt	nt	nt	nt	nt	nt
COc1ccc(C2C3=C(CC(C)(C)CC3=O)N(C)C3=C2C(=O)CC(C)(C)C3)cc1	137	i	i	i	51	86	i
NS(=O)(=O)c1ccc(CCNC(=O)C2CCCCC2)cc1	i	i	i	i	i	i	nt
CCCCCCc1cc2cc(C(=O)NCc3ccccc3)c(=N)oc2cc1O	146	i	i	i	i	i	nt
Cc1cc(NC(=O)c2cccs2)n(-c2nc3ccccc3[nH]2)n1	i	i	i	i	85.2	i	i
O=C(c1ccc(Cl)cc1[N+](=O)[O-])N(Cc1ccccc1)Cc1ccccc1	i	i	i	i	i	i	nt
SMILES	RanGTP-Imp inh	Runt-CBFb FRET	eIF4E-4G inh	PERK inh	Hck-Nef inh	Runt-SMMHC FRET	Hck Nef conf
Cc1nc(NC(=O)c2ccccc2)sc1-c1csc(Nc2ccc(C(=O)O)cc2)n1	i	i	35	i	93	i	i
CCCS/C(N)=N/N=C/c1cc(C)ccc1O	i	i	i	i	55.2	i	+
CC(=O)Nc1sc(N/N=C/c2ccc(C)cc2)nc1-c1ccc(C)cc1	i	i	i	i	59.6	i	i
CC(C)(C)c1cc(=O)n2[nH]c(N)nc2n1	i	i	i	i	i	i	nt
Cc1nc2cc(N3CCCCC3)c(NC(=O)c3ccncc3)cc2c(=O)n1Cc1ccc(Cl)cc1	i	i	i	i	67.4	i	i
COc1cc2cc(NC(C)=O)cc(NCc3ccccc3)c2cc1OC	i	nt	nt	nt	nt	nt	nt
O=C(O)CC1NC(=S)N(c2ccccc2)C1=O (stereo not drawn)	i	i	i	i	i	i	nt
COC(=O)COc1ccc(C2Nc3c(Cl)ccc(C(=O)O)c3C3C=CCC32)cc1 (stereo not drawn)	i	i	i	i	76.2	i	i
O=C(Cn1c2ccc(F)cc2c2nc3n(c(=O)c21)CCS3)Nc1ccc(Cl)cc1F	i	i	i	i	61	i	i
O=C(CSc1nc(-c2ccccc2)nc2c1Cc1ccccc1O2)Nc1ccccc1	i	i	i	i	i	i	nt
CCN1CC=C2C(C#N)=C(N)C(C#N)(C#N)[C@H](c3cccc(OC)c3OC)[C@H]2C1	nt	i	nt	i	i	62.0	nt
COc1ccc(C(=O)NCC(=O)NCc2cc(=O)n(C)c(=O)n2C)cc1	i	nt	nt	nt	nt	nt	nt
Cc1ccc(C(=O)N2CCN(C(=O)c3ccc(C)cc3)C2)cc1	i	i	i	i	i	i	nt
COC(C)(C)c1cc(C(C)(C)C)nc(N)n1	i	i	nt	i	102.2	i	i
CCc1cc(=S)n2c([nH]c3ccccc32)c1C#N	i	i	i	i	71.3	i	i
COc1cc(NC(=S)Nc2ccccn2)cc(OC)c1OC	i	i	i	i	80.6	i	+
CCC(c1nnnn1Cc1ccc(OC)cc1)N1CCN(c2ccc(OC)cc2)CC1 (stereo not drawn)	i	i	i	i	61.8	i	i
c1ccc2c(c1)OCc1cn[nH]c1-2	i	i	50.7	i	i	i	nt
Cc1cc(O)c(-c2cc(C(=O)Nc3sc4c(c3C(=O)NCc3ccco3)CCC4)[nH]n2)cc1C	?	i	i	i	59	i	i
CCOC(=O)c1c(NC(=O)C2C3CCC(O3)C2C(=O)O)sc2c1CCC(CC)C2 (stereo not drawn)	i	i	i	i	i	i	nt
CC(C)(C)c1ccc(C(=O)NNc2cc(N3CCCCC3)nc(N3CCCCC3)n2)cc1	i	i	nt	i	i	i	nt
COc1cccc(N2CCN(S(=O)(=O)c3ccc(CN4C(=O)c5cccnc5C4=O)cc3)CC2)c1	i	nt	nt	nt	nt	nt	nt
O=C(NC(=S)Nc1ccc(Cc2ccncc2)cc1)c1ccccc1F	i	i	i	i	i	i	nt
COc1ccccc1OCCOc1ccc(/C=C2/C(=N)N3OC(C)=CC3=NC2=O)cc1OC	i	i	i	i	89	i	+
